Assay results from ChEMBL document CHEMBL4689842, “EUbOPEN Chemogenomics Library wave 1” (2021).

Key:
U2OS = test: Multiplex assay against U2OS; type: toxicity, cell-based; conditions: human
Summary of the method: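 Tubulin, mitochondrial-mass and membrane-permeability phenotypes are per cents of healthy-nucleus cells. Cells were gated by CellPathfinder machine learning into Hoechst high-intensity objects or normal cells, normal cells into healthy, pyknosed or fragmented nuclei, and pyknosed cells into mitotic or apoptotic. Before that, live cells stained at seeding with Hoechst33342, BioTracker Green Microtubule Cytoskeleton Dye, MitoTracker Red and Annexin V Alexa Fluor 680 were imaged on a CQ1 microscope at 37°C and 5% CO2 after compound addition.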

HEK-293T = test: Incucyte cell viability with HEK293T; type: toxicity, cell-based; conditions: human, 10 µM, compound concentration 10 uM; further: filed as whole numbers so only -1 and 0 and 1 occur
[1] = 12 h, 1 µM, compound concentration 1 uM, replicate 1
[2] = 12 h, 1 µM, compound concentration 1 uM, replicate 2
[3] = 12 h, 10 µM, compound concentration 10 uM, replicate 1
[4] = 12 h, 10 µM, compound concentration 10 uM, replicate 2
[5] = 24 h, 1 µM, compound concentration 1 uM, replicate 1
[6] = 24 h, 1 µM, compound concentration 1 uM, replicate 2
[7] = 24 h, 10 µM, compound concentration 10 uM, replicate 1
[8] = 24 h, 10 µM, compound concentration 10 uM, replicate 2

Which “Population Apoptotic (%)” value (U2OS; [1]) does the source give for Cl.Cl.NC1(c2ccc(-c3nc4ccn5c(=O)[nH]nc5c4cc3-c3ccccc3)cc2)CCC1 here?
Its value is 53%.

What about the “Population Fragmented Nuclei (%)” value (U2OS; [1]) of the same compound?
The value was 11%.

What about the “Population Healthy Nuclei (%)” value (U2OS; [1]) of the same compound?
The value was 81%.

What about the “Population Hoechst High Intensity Objects (%)” value (U2OS; [1]) of the same compound?
The value was 1%.

What about the “Population Membrane Permeable-Phenotype (%)” value (U2OS; [1]) of the same compound?
Its value is 20%.

What about the “Population Mitochondria Different-Phenotype (%)” value (U2OS; [1]) of the same compound?
The value was 13%.

And the “Population Mitotic Cells (%)” value (U2OS; [1])?
Its value is 46%.

What about the “Population Normal (%)” value (U2OS; [1]) of the same compound?
Its value is 98%.

And the “Population Pyknosed Nuclei (%)” value (U2OS; [1])?
Its value is 6%.

And the “Population Tubulin-Different-Phenotype (%)” value (U2OS; [1])?
The value was 14%.

And the “Total Cell Count” value (U2OS; [1])?
The value was 154.

And the “Population Apoptotic (%)” value (U2OS; [2])?
Its value is 50%.

And the “Population Fragmented Nuclei (%)” value (U2OS; [2])?
The value was 17%.

And the “Population Healthy Nuclei (%)” value (U2OS; [2])?
Its value is 77%.

What about the “Population Hoechst High Intensity Objects (%)” value (U2OS; [2]) of the same compound?
The value was 12%.

And the “Population Membrane Permeable-Phenotype (%)” value (U2OS; [2])?
The value was 10%.

What about the “Population Mitochondria Different-Phenotype (%)” value (U2OS; [2]) of the same compound?
The value was 17%.

What about the “Population Mitotic Cells (%)” value (U2OS; [2]) of the same compound?
Its value is 50%.

And the “Population Normal (%)” value (U2OS; [2])?
Its value is 87%.

What about the “Population Pyknosed Nuclei (%)” value (U2OS; [2]) of the same compound?
Its value is 4%.

What about the “Population Tubulin-Different-Phenotype (%)” value (U2OS; [2]) of the same compound?
The value was 19%.

And the “Total Cell Count” value (U2OS; [2])?
The value was 116.

What about the “Population Apoptotic (%)” value (U2OS; [3]) of the same compound?
Its value is 22%.

What about the “Population Fragmented Nuclei (%)” value (U2OS; [3]) of the same compound?
The value was 16%.

And the “Population Healthy Nuclei (%)” value (U2OS; [3])?
Its value is 40%.

What about the “Population Hoechst High Intensity Objects (%)” value (U2OS; [3]) of the same compound?
Its value is 9%.

And the “Population Membrane Permeable-Phenotype (%)” value (U2OS; [3])?
Its value is 28%.

What about the “Population Mitochondria Different-Phenotype (%)” value (U2OS; [3]) of the same compound?
The value was 53%.

And the “Population Mitotic Cells (%)” value (U2OS; [3])?
Its value is 77%.

What about the “Population Normal (%)” value (U2OS; [3]) of the same compound?
Its value is 90%.

And the “Population Pyknosed Nuclei (%)” value (U2OS; [3])?
Its value is 42%.

And the “Population Tubulin-Different-Phenotype (%)” value (U2OS; [3])?
Its value is 70%.

What about the “Total Cell Count” value (U2OS; [3]) of the same compound?
The value was 190.

What about the “Population Apoptotic (%)” value (U2OS; [4]) of the same compound?
Its value is 11%.

And the “Population Fragmented Nuclei (%)” value (U2OS; [4])?
The value was 26%.

And the “Population Healthy Nuclei (%)” value (U2OS; [4])?
The value was 42%.

What about the “Population Hoechst High Intensity Objects (%)” value (U2OS; [4]) of the same compound?
Its value is 16%.

And the “Population Membrane Permeable-Phenotype (%)” value (U2OS; [4])?
The value was 16%.

What about the “Population Mitochondria Different-Phenotype (%)” value (U2OS; [4]) of the same compound?
Its value is 51%.

And the “Population Mitotic Cells (%)” value (U2OS; [4])?
The value was 88%.

What about the “Population Normal (%)” value (U2OS; [4]) of the same compound?
The value was 83%.

What about the “Population Pyknosed Nuclei (%)” value (U2OS; [4]) of the same compound?
The value was 31%.

What about the “Population Tubulin-Different-Phenotype (%)” value (U2OS; [4]) of the same compound?
The value was 66%.

And the “Total Cell Count” value (U2OS; [4])?
Its value is 160.

What about the “Population Apoptotic (%)” value (U2OS; [5]) of the same compound?
Its value is 50%.

And the “Population Fragmented Nuclei (%)” value (U2OS; [5])?
The value was 9%.

And the “Population Healthy Nuclei (%)” value (U2OS; [5])?
The value was 85%.

And the “Population Hoechst High Intensity Objects (%)” value (U2OS; [5])?
The value was 1%.

What about the “Population Membrane Permeable-Phenotype (%)” value (U2OS; [5]) of the same compound?
The value was 14%.

What about the “Population Mitochondria Different-Phenotype (%)” value (U2OS; [5]) of the same compound?
Its value is 11%.

What about the “Population Mitotic Cells (%)” value (U2OS; [5]) of the same compound?
Its value is 50%.

And the “Population Normal (%)” value (U2OS; [5])?
Its value is 98%.

What about the “Population Pyknosed Nuclei (%)” value (U2OS; [5]) of the same compound?
The value was 5%.

What about the “Population Tubulin-Different-Phenotype (%)” value (U2OS; [5]) of the same compound?
The value was 17%.

What about the “Total Cell Count” value (U2OS; [5]) of the same compound?
Its value is 140.

What about the “Population Apoptotic (%)” value (U2OS; [6]) of the same compound?
The value was 16%.

And the “Population Fragmented Nuclei (%)” value (U2OS; [6])?
The value was 14%.

And the “Population Healthy Nuclei (%)” value (U2OS; [6])?
The value was 81%.

What about the “Population Hoechst High Intensity Objects (%)” value (U2OS; [6]) of the same compound?
The value was 8%.

And the “Population Membrane Permeable-Phenotype (%)” value (U2OS; [6])?
Its value is 10%.

What about the “Population Mitochondria Different-Phenotype (%)” value (U2OS; [6]) of the same compound?
Its value is 21%.

What about the “Population Mitotic Cells (%)” value (U2OS; [6]) of the same compound?
The value was 83%.

And the “Population Normal (%)” value (U2OS; [6])?
Its value is 91%.

What about the “Population Pyknosed Nuclei (%)” value (U2OS; [6]) of the same compound?
The value was 3%.

What about the “Population Tubulin-Different-Phenotype (%)” value (U2OS; [6]) of the same compound?
Its value is 19%.

And the “Total Cell Count” value (U2OS; [6])?
The value was 103.

What about the “Population Apoptotic (%)” value (U2OS; [7]) of the same compound?
Its value is 36%.

And the “Population Fragmented Nuclei (%)” value (U2OS; [7])?
Its value is 8%.

And the “Population Healthy Nuclei (%)” value (U2OS; [7])?
The value was 27%.

And the “Population Hoechst High Intensity Objects (%)” value (U2OS; [7])?
The value was 19%.

And the “Population Membrane Permeable-Phenotype (%)” value (U2OS; [7])?
Its value is 19%.

What about the “Population Mitochondria Different-Phenotype (%)” value (U2OS; [7]) of the same compound?
The value was 68%.

And the “Population Mitotic Cells (%)” value (U2OS; [7])?
The value was 64%.

What about the “Population Normal (%)” value (U2OS; [7]) of the same compound?
Its value is 80%.

And the “Population Pyknosed Nuclei (%)” value (U2OS; [7])?
Its value is 64%.

And the “Population Tubulin-Different-Phenotype (%)” value (U2OS; [7])?
The value was 55%.

What about the “Total Cell Count” value (U2OS; [7]) of the same compound?
The value was 268.

And the “Population Apoptotic (%)” value (U2OS; [8])?
The value was 29%.

And the “Population Fragmented Nuclei (%)” value (U2OS; [8])?
The value was 18%.

And the “Population Healthy Nuclei (%)” value (U2OS; [8])?
Its value is 23%.

And the “Population Hoechst High Intensity Objects (%)” value (U2OS; [8])?
Its value is 21%.

And the “Population Membrane Permeable-Phenotype (%)” value (U2OS; [8])?
The value was 11%.

What about the “Population Mitochondria Different-Phenotype (%)” value (U2OS; [8]) of the same compound?
The value was 57%.

What about the “Population Mitotic Cells (%)” value (U2OS; [8]) of the same compound?
The value was 70%.

And the “Population Normal (%)” value (U2OS; [8])?
The value was 78%.

And the “Population Pyknosed Nuclei (%)” value (U2OS; [8])?
Its value is 58%.

What about the “Population Tubulin-Different-Phenotype (%)” value (U2OS; [8]) of the same compound?
Its value is 48%.

And the “Total Cell Count” value (U2OS; [8])?
Its value is 181.

What about the “Growth Rate” value (HEK-293T; 6 h, replicate number 1, timepoint 6 hours) of the same compound?
Its value is 0.

And the “Growth Rate” value (HEK-293T; 12 h, replicate number 1, timepoint 12 hours)?
The value was 0.

And the “Growth Rate” value (HEK-293T; 18 h, replicate number 1, timepoint 18 hours)?
The value was 0.

And the “Growth Rate” value (HEK-293T; 24 h, replicate number 1, timepoint 24 hours)?
The value was 0.
